Assay results published in article PMC2606940 (The Journal of General Physiology, 2009).
Residue numbers refer to the chain shown, from its start. Where a name gives a salt, the structure may show the parent alone.

How the values were obtained:
CLC-0 E166A mutant = target: T1, CLC-0 E166A mutant (Torpedo marmorata, UniProt P21564, C212S/E166A); assay type: cell-based; conditions: for K1/2 (range in words): −140 mV (Fig. 10 C)
T1 sequence (P21564 1-805 E166A/C212S): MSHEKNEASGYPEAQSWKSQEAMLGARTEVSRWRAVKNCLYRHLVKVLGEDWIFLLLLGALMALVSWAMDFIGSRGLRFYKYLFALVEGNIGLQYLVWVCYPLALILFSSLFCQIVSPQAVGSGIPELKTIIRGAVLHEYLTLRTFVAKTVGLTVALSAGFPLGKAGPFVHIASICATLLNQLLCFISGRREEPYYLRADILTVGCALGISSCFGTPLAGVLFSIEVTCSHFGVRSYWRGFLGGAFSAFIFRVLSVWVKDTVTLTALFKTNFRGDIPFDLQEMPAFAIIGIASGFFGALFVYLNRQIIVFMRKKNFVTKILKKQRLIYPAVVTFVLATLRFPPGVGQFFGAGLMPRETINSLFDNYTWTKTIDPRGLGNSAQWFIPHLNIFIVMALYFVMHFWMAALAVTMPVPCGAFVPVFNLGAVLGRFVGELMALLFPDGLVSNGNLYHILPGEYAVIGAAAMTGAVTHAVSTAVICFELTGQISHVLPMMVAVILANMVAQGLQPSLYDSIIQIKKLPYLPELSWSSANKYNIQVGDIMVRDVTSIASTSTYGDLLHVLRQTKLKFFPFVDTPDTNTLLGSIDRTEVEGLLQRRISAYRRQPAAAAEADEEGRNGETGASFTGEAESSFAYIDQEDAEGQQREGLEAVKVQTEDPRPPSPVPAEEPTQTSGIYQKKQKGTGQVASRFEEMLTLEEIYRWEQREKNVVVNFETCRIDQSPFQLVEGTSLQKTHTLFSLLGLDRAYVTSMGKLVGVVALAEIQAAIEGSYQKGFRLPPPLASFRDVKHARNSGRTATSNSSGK
Method in brief: (§1)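 HEK293 cells expressed C212S-background CLC-0 mutants and were recorded 1–3 d post-transfection as inside-out patches in symmetrical 130 mM NaCl, 10 mM HEPES, pH 7.4. CPA, fatty acids or alkyl sulfates flowed continuously on the cytoplasmic side. C10–C12 compounds were diluted into bath solution from 10 mM DMSO stocks. Test steps ran from +80 to −160 mV after a +80 mV prepulse. Steady-state current was normalized to the mean of pre- and post-blocker controls, and a Langmuir K1/2 was taken at each voltage from ~4–6 patches.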

CLC-0 E166Q mutant = target: T2, CLC-0 E166Q mutant (Torpedo marmorata, UniProt P21564, C212S/E166Q); assay type: cell-based; conditions: 5 μM SDS
T2 sequence (P21564 1-805 E166Q/C212S): T1 sequence (P21564 1-805 E166A/C212S) with A166Q
Method in brief: as §1

Structure (SMILES)	K1/2 (range in words) (CLC-0 E166A mutant)	blocking affinity (in words) (CLC-0 E166A mutant)	other results
CCCC(=O)O [butyrate]	mM range	–	–
CS(=O)(=O)SCCCCCS(=O)(=O)O [5-sulfonatopentyl MTS]	–	lower affinities than that observed with SDS	–
CCCCCCCCCC(=O)O [decanoate]	low μM range	–	–
CCCCCCCCCCCCOS(=O)(=O)O [SDS, dodecyl sulfate]	–	high affinity	block of current (CLC-0 E166A mutant; 5 μM SDS, −160 mV): ~50%; effect on current (CLC-0 E166Q mutant): very limited effect
CCCCCCCCO [Octanol]	–	low affinity	voltage dependence of the block (CLC-0 E166A mutant): no voltage dependence
CCCCCCCCCCCC(=O)O [dodecanoate]	low μM range	–	–
CCC(=O)O [propionate]	mM range	–	–
CS(=O)(=O)SCCS(=O)(=O)O [2-sulfonatoethyl MTS]	–	lower affinities than that observed with SDS	–
